Experimental findings from ChEMBL document CHEMBL2331374, “Novel leucine ureido derivatives as inhibitors of aminopeptidase N (APN)” (Bioorg Med Chem, 2013) are described below.

For assay [1], the target named is Histone deacetylase 1/3/5/8 (Homo sapiens, UniProt Q13547+O15379+Q9UQL6+Q9BY41). Description: Inhibition of HDAC1/HDAC3/HDAC5/HDAC8 in human HeLa nuclear extract using Boc-Lys(acetyl)-AMC as substrate incubated for 5 mins prior to substrate measured after 30 mins by spectrophotometric analysis. The format is protein assay.
In assay [2] the target is T1, Aminopeptidase N (Sus scrofa, UniProt P15145).
T1 sequence (P15145 whole entry): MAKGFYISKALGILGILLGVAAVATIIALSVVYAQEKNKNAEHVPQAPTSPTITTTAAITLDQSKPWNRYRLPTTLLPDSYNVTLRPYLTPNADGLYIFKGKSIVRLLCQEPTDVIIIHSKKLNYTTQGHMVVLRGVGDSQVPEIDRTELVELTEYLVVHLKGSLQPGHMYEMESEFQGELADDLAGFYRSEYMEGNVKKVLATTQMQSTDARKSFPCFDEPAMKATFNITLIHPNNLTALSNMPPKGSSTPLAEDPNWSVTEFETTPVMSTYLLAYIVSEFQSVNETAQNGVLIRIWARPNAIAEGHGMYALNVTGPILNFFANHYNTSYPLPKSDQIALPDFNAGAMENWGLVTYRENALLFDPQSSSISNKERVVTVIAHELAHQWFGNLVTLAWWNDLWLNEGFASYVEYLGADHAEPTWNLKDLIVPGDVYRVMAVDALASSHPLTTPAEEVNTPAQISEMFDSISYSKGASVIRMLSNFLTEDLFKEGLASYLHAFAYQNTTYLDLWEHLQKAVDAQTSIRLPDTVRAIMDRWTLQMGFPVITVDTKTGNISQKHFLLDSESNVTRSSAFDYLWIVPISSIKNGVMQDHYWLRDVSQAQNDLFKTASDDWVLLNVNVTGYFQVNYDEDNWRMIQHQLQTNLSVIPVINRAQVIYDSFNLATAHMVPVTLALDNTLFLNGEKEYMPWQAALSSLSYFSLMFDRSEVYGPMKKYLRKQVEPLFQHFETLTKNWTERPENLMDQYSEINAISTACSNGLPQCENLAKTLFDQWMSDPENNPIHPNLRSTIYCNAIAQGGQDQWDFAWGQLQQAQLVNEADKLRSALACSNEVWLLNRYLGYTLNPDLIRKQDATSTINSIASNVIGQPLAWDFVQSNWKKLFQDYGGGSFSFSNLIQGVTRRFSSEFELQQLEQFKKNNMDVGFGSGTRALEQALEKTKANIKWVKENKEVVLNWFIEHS
Put plainly: Inhibition of pig microsomal aminopeptidase N using L-leu-p-nitroanilide as substrate incubated for 5 mins prior to substrate addition measured after 30 mins by spectrophotometric analysis. The procedure, abridged: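 Porcine kidney microsomal aminopeptidase in 50 mM PBS, pH 7.2. Compounds at various concentrations preincubated with enzyme 5 min at 37 °C, then L-leu-p-nitroanilide added and incubated 30 min at 37 °C. IC50 from triplicate experiments, mean ± SD.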

Assay [3] addresses Aminopeptidase N (Homo sapiens, UniProt P15144). Put plainly: Inhibition of aminopeptidase N in human ES2 cells using L-leu-p-nitroanilide as substrate incubated for 5 mins prior to substrate addition measured after 30 mins by spectrophotometric analysis. The format is cell-based. The procedure, abridged: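 Whole ES-2 cell suspension in PBS (1 × 10^5 cells/well) used as enzyme source. Compounds at various concentrations preincubated 5 min at 37 °C, then L-leu-p-nitroanilide added and incubated 30 min at 37 °C. IC50 from triplicate experiments, mean ± SD.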

Assay [4] can be described thus: Antiproliferative activity against human ES2 cells after 48 hrs by MTT assay. As to conditions: ES-2, 48 h. The format is functional, cell-based. The procedure, abridged:
(§1)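 Cells grown in RPMI1640 with FBS at 37 °C, 5% CO2; seeded 5000/well, 4 h before adding inhibitor at varied concentrations. After 48 h, 1% MTT added for 4 h, formazan dissolved in DMSO (15 min mixing), OD read at 570 nm. IC50 from three independent experiments, mean values.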

The next assay deals with U-937. Description: Antiproliferative activity against human U937 cells after 48 hrs by MTT assay. The format is functional, cell-based. As to conditions: U-937, 48 h. The procedure, abridged: as §1
Background: Tetrazolium dyes change colour on reduction, which living cells bring about.

Chain of Aminopeptidase N (Homo sapiens, UniProt P15144) (P15144 whole entry): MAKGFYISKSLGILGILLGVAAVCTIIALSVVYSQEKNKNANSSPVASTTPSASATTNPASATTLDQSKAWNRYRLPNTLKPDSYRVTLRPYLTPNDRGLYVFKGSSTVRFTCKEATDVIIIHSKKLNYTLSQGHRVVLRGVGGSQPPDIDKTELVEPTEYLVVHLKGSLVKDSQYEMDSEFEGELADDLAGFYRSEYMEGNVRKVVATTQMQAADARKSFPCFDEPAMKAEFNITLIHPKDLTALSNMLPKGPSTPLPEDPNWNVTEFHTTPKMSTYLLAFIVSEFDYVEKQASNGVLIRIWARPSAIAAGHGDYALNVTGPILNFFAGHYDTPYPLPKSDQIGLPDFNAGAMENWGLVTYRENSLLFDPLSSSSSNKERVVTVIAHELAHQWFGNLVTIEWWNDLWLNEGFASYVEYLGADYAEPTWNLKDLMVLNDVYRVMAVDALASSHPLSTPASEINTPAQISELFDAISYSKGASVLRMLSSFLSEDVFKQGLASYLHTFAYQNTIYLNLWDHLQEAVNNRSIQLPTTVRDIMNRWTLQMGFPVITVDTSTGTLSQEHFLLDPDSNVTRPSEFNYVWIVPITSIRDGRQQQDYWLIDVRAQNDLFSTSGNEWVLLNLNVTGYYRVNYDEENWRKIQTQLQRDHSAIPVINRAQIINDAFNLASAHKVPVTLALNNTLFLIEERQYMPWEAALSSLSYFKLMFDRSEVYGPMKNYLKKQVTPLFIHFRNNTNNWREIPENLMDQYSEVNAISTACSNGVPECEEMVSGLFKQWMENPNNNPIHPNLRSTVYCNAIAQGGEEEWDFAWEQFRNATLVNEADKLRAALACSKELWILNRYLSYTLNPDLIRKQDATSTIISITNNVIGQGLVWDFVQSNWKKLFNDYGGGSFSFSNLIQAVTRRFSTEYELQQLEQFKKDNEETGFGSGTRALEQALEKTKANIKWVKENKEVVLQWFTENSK

One may read the IC50 as the concentration at which inhibition is half-maximal. Higher therefore signals weaker potency in that assay. For `CC(C)C[C@H](NC(=O)Nc1ccccc1)C(=O)NO`, the figures for the IC50 (in assay [1]; against Aminopeptidase N [2]) were > 100 µM and 1.15 µM, respectively.
For `Cc1cccc(CNC(=O)N[C@@H](CC(C)C)C(=O)NO)c1`, the IC50 in assay [1] was > 100 µM; at Aminopeptidase N [2] it was 0.44 µM.
With `CC(C)C[C@H](NC(=O)Nc1ccccc1Br)C(=O)NO`, the IC50 is 0.53 µM at Aminopeptidase N [3]; > 100 µM in assay [1]; 405 µM in assay [4]; > 1000 µM with U-937; 0.06 µM against Aminopeptidase N [2].
For the compound `Cc1cccc(NC(=O)N[C@@H](CC(C)C)C(=O)NO)c1`, the IC50 in assay [1] was > 100 µM; at Aminopeptidase N [2] it was 0.24 µM.
In the case of `CC(C)C[C@H](NC(=O)Nc1cccc(Br)c1)C(=O)NO`, the IC50 is > 100 µM in assay [1] and 0.58 µM at Aminopeptidase N [2].
In the same order, the values of `CC(C)C[C@H](NC(=O)Nc1cccc(Cl)c1)C(=O)NO` are > 100 µM and 1.66 µM.
`Cc1ccccc1CNC(=O)N[C@@H](CC(C)C)C(=O)NO`: the IC50 was > 100 µM in assay [1] and 0.9 µM against Aminopeptidase N [2].
Take `CC(C)C[C@H](NC(=O)[C@@H](O)[C@H](N)Cc1ccccc1)C(=O)O` [UBENIMEX]: the IC50 is > 100 µM in assay [1], 620 µM in assay [4] and > 1000 µM in the assay on U-937.
For the compound `CC(C)C[C@H](NC(=O)Nc1cccc(O)c1)C(=O)NO`, the IC50 was > 100 µM in assay [1] and 1.7 µM at Aminopeptidase N [2].
On to `COc1cccc(NC(=O)N[C@@H](CC(C)C)C(=O)NO)c1`, for which the results for the IC50 (in assay [1]; against Aminopeptidase N [2]) were > 100 µM and 1.36 µM, respectively.
The corresponding values for `CC(C)C[C@H](NC(=O)Nc1ccccc1C(F)(F)F)C(=O)NO` are > 100 µM and 0.79 µM.
For the compound `CC(C)C[C@H](NC(=O)Nc1ccccc1Cl)C(=O)NO`, the IC50 against Aminopeptidase N [3] was 1.31 µM; in assay [1], > 100 µM; in assay [4], 615 µM; in the assay with U-937 it was > 1000 µM; at Aminopeptidase N [2], 0.093 µM.
`CC(C)C[C@H](NC(=O)Nc1cccc(C(F)(F)F)c1)C(=O)NO`: the IC50 was > 100 µM in assay [1] and 1.97 µM against Aminopeptidase N [2].
Take `CC(C)C[C@H](NC(=O)NCc1ccccc1Cl)C(=O)NO`: the half-maximal inhibitory concentration (IC50) against Aminopeptidase N [3] is 0.65 µM; in assay [1], > 100 µM; against Aminopeptidase N [2] it was 0.22 µM.
As to `CC(C)C[C@H](NC(=O)NCc1ccccc1Br)C(=O)NO`, the half-maximal inhibitory concentration (IC50) against Aminopeptidase N [3] was 0.73 µM; in assay [1], > 100 µM; at Aminopeptidase N [2], 0.13 µM.
Take `CC(C)C[C@H](NC(=O)NCc1ccccc1F)C(=O)NO`: the IC50 is > 100 µM in assay [1] and 1.38 µM at Aminopeptidase N [2].
Regarding `CC(C)C[C@H](NC(=O)Nc1cccc(F)c1)C(=O)NO`, the half-maximal inhibitory concentration (IC50) in assay [1] is > 100 µM; on Aminopeptidase N [2] it was 1.9 µM.
`COc1ccccc1NC(=O)N[C@@H](CC(C)C)C(=O)NO`: the IC50 is 0.7 µM at Aminopeptidase N [3]; > 100 µM in assay [1]; 480 µM in assay [4]; > 1000 µM with U-937; 0.13 µM against Aminopeptidase N [2].
`CC(C)C[C@H](NC(=O)Nc1ccccc1F)C(=O)NO`: the IC50 in assay [1] was > 100 µM; at Aminopeptidase N [2], 0.52 µM.
In the case of `Cc1ccccc1NC(=O)N[C@@H](CC(C)C)C(=O)NO`, the values for the concentration for half-maximal inhibition (IC50) (against Aminopeptidase N [3]; in assay [1]; against Aminopeptidase N [2]) were 0.61 µM, > 100 µM and 0.18 µM, respectively.
Turning to `CC(C)C[C@H](NC(=O)NCc1cccc(Cl)c1)C(=O)NO`, the figures for the IC50 (in assay [1]; at Aminopeptidase N [2]) were > 100 µM and 0.35 µM, respectively.
For the compound `CC(C)C[C@H](NC(=O)Nc1ccccc1O)C(=O)NO`, the 50% inhibitory concentration (IC50) in assay [1] is > 100 µM; against Aminopeptidase N [2] it was 11.9 µM.
